Measured values published in ChEMBL document CHEMBL1138521, “Discovery of 4-(5-(4-chlorophenyl)-2-methyl-3-propionyl-1H-pyrrol-1-yl)benzenesulfonamide (A-867744) as a novel positive allosteric modulator of the alpha7 nicotinic acetylcholine receptor” (J Med Chem, 2009).
pEC50: −log10 of the molar value. Each block holds one molecule with its values, some of them ahead of it. Calls of active or inactive are those of the source. The rule behind the calls is not given here.

Legend:
[1] = molecular target: T1, Neuronal acetylcholine receptor subunit alpha-7 (Homo sapiens, UniProt P36544); assay: Allosteric modulator activity at alpha7 nAChR in human IMR32 cells assessed as stimulation of agonist-induced intracellular calcium level by FLIPR assay; assay type: functional, cell-based, IMR-32
Procedure, shortened: (§1)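 IMR-32 human neuroblastoma cells (endogenous α7) on poly-D-lysine plates, loaded with calcium-4 no-wash dye in NMDG buffer (10 mM HEPES pH 7.4, 10 mM CaCl2) 1 h at 25 °C. Peak fluorescence over baseline, normalized to maximum; EC50 from 2–5 experiments in duplicate.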

[2] = molecular target: T1, Neuronal acetylcholine receptor subunit alpha-7; assay: Allosteric modulator activity at alpha7 nAChR in human IMR32 cells assessed as stimulation of agonist-induced intracellular calcium level by FLIPR assay relative to 1-(5-chloro-2,4-dimethoxyphenyl)-3-(5-methylisoxazol-3-yl)urea; assay type: functional, cell-based; details: IMR-32; procedure, shortened: as §1
[3] = Metabolic stability in rat liver microsomes assessed as compound remaining after 30 mins; assay type: ADME, Microsome; details: read-out: Stability
Procedure, shortened: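 Microsomes prewarmed 10 min at 37 °C; reaction started with compound (1 µM final) and NADPH (1 mM final) at 0.5 mg/mL protein, in triplicate. Sampled at 0, 10, 20 and 30 min; stopped with acetonitrile/methanol containing warfarin internal standard; centrifuged supernatant analysed by HPLC-MS.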

Oocyte [4] = assay: Modulator activity at alpha7 nAChR in Xenopus laevis oocytes cells assessed as activation of electric currents at 0.1 nM to 10 uM at -60 mV by two-electrode voltage clamp technique; assay type: cell-based
Procedure, shortened: (§2)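 Xenopus oocytes, collagenase-defolliculated, injected with ~20–25 ng α7 nAChR cRNA, kept at 18 °C and used 2–7 days later. Two-electrode voltage clamp at −60 mV, room temperature, in Ba2+-OR2 with 0.5 µM atropine. Modulator applied ≥60 s before 1 s application of 100 µM ACh. Apparent peak current expressed as percent of 100 µM ACh response; sigmoidal variable-slope fit.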

Oocyte [5] = assay: Modulator activity at alpha7 nAChR in Xenopus laevis oocytes cells assessed as enhancement of acetylcholine-evoked electric currents at -60 mV by two-electrode voltage clamp technique; assay type: cell-based; procedure, shortened: as §2
Oocyte [6] = assay: Modulator activity at alpha7 nAChR in Xenopus laevis oocytes cells assessed as decay of acetylcholine-evoked electric current response at -60 mV by two-electrode voltage clamp technique; assay type: cell-based; procedure, shortened: as §2
[7] = molecular target: Neuronal acetylcholine receptor subunit alpha-7 (Rattus norvegicus) (UniProt Q05941); assay: Modulator activity at alpha7 nAChR in rat neonatal cortical neurons assessed as enhancement of (R)-4-chloro-N-(quinuclidin-8-yl)benzamide-induced calcium flux response at 5 uM by FLIPR assay
Procedure, shortened: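 Primary neonatal rat cortical neurons cultured on poly-D-lysine plates (10000 cells/well), assayed 3 days after plating. Calcium-3 dye in HBSS with 20 mM HEPES. After 10 s baseline, modulator added for 3–5 min, then agonist. Peak fluorescence increase over baseline in RFU, normalized to maximal value.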

[8] = molecular target: Neuronal acetylcholine receptor; alpha4/beta2 (Homo sapiens) (UniProt P17787+P43681); assay: Activity at human recombinant alpha4beta2 nAChR expressed in HEK293 cells assessed as potentiation of nicotine-evoked calcium transients up to 30 uM; assay type: cell-based
[9] = molecular target: Neuronal acetylcholine receptor; alpha3/beta4 (Homo sapiens) (UniProt P30926+P32297); assay: Activity at human recombinant alpha3beta4 nAChR expressed in HEK293 cells assessed as potentiation of nicotine-evoked calcium transients up to 30 uM; assay type: cell-based
[10] = Half life in rat at 2 umol/kg, iv; assay type: ADME, organism-based; details: in vivo
[11] = Volume of distribution at steady state in rat at 2 umol/kg, iv; assay type: ADME, organism-based; details: in vivo, read-out: Vdss
[12] = Plasma clearance in rat at 2 umol/kg, iv; assay type: ADME, organism-based
[13] = Cmax in rat at 2 umol/kg, po; assay type: ADME, organism-based; parameters: dose 2 umol/kg, route oral; details: in vivo
[14] = Oral bioavailability in rat at 2 umol/kg; assay type: ADME, organism-based; details: in vivo
[15] = Half life in dog at 0.5 umol/kg, iv; assay type: ADME, organism-based, Canis lupus familiaris; details: in vivo
[16] = Volume of distribution at steady state in dog at 0.5 umol/kg, iv; assay type: ADME, organism-based, Canis lupus familiaris; details: in vivo, read-out: Vdss
[17] = Plasma clearance in dog at 0.5 umol/kg, iv; assay type: ADME, organism-based, Canis lupus familiaris
[18] = Cmax in dog at 1 umol/kg, po; assay type: ADME, organism-based, Canis lupus familiaris; parameters: dose 1 umol/kg, route oral; details: in vivo
[19] = Oral bioavailability in dog at 1 umol/kg; assay type: ADME, organism-based, Canis lupus familiaris; details: in vivo
[20] = Half life in monkey at 0.5 umol/kg, iv; assay type: ADME, organism-based, Macaca mulatta; details: rhesus monkey, in vivo
[21] = Volume of distribution at steady state in monkey at 0.5 umol/kg, iv; assay type: ADME, organism-based, Macaca mulatta; details: rhesus monkey, in vivo, read-out: Vdss
[22] = Plasma clearance in monkey at 0.5 umol/kg, iv; assay type: ADME, organism-based, Macaca mulatta; details: rhesus monkey
[23] = Cmax in monkey at 1 umol/kg, po; assay type: ADME, organism-based, Macaca mulatta; parameters: dose 1 umol/kg, route oral; details: rhesus monkey, in vivo
[24] = Oral bioavailability in monkey at 1 umol/kg; assay type: ADME, organism-based, Macaca mulatta; details: rhesus monkey, in vivo
Mus musculus = assay: Improvement in gating deficits in DBA/2 mouse model of sensory gating deficits assessed as reduction in ratio of response to test stimulus relative to preceding response to conditioning stimulus at 0.1 to 10 umol/kg, ip by paired auditory stimulus paradigm assay; assay type: functional, organism-based
Procedure, shortened: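 DBA/2 mice (16–20 g) implanted with hippocampal CA3 EEG electrodes under ketamine/xylazine/acepromazine, ≥4 days recovery. Dosed ip in 5% DMSO/5% Solutol in PBS immediately before recording; 120 paired 5 ms white-noise bursts 0.5 s apart over 30 min. N40 amplitude T:C ratio. Within-subjects random-order crossover with vehicle, ≥72 h apart; mean ± SEM, one-way ANOVA with Newman-Keuls test.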

Brain [25] = assay: Drug level in brain of DBA/2 mouse model of sensory gating deficits at 0.1 umol/kg, ip; assay type: functional, tissue-based
Procedure, shortened: (§3)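 DBA/2 mice dosed ip at 0.1, 1.0 or 10.0 µmol/kg in vehicle of 5% DMSO and 5% Solutol in PBS; brain concentration reported in ng/g.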

Brain [26] = assay: Drug level in brain of DBA/2 mouse model of sensory gating deficits at 1 umol/kg, ip; assay type: functional, tissue-based; procedure, shortened: as §3
Brain [27] = assay: Drug level in brain of DBA/2 mouse model of sensory gating deficits at 10 umol/kg, ip; assay type: functional, tissue-based; procedure, shortened: as §3
Rattus norvegicus [28] = assay: Plasma concentration Sprague-Dawley rat at 3 mg/kg; assay type: ADME, organism-based; parameters: dose 3 mg/kg; details: in vivo
Procedure, shortened: (§4)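 Anesthetized rat cardiovascular assay at 3, 10 and 30 mg/kg, with plasma concentrations measured alongside mean arterial pressure, heart rate, contractility and peripheral vascular resistance.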

Rattus norvegicus [29] = assay: Plasma concentration Sprague-Dawley rat at 10 mg/kg; assay type: ADME, organism-based; parameters: dose 10 mg/kg; details: in vivo; procedure, shortened: as §4
Rattus norvegicus [30] = assay: Plasma concentration Sprague-Dawley rat at 30 mg/kg; assay type: ADME, organism-based; parameters: dose 30 mg/kg; details: in vivo; procedure, shortened: as §4

T1 sequence (P36544 whole entry): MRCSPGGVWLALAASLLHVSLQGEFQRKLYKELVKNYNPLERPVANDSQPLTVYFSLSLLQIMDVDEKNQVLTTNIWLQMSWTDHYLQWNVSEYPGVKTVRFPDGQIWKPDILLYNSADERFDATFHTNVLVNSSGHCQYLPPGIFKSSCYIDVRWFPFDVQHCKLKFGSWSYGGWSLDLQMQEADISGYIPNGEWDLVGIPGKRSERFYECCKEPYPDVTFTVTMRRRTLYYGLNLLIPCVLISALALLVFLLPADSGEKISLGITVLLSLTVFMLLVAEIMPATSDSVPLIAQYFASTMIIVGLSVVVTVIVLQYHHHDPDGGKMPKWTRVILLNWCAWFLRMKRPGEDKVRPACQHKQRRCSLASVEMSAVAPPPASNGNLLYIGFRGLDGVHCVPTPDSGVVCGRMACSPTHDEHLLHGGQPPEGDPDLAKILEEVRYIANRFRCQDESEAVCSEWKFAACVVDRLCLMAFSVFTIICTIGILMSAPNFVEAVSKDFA
Chain of Neuronal acetylcholine receptor subunit alpha-7 (Rattus norvegicus) (Q05941 whole entry): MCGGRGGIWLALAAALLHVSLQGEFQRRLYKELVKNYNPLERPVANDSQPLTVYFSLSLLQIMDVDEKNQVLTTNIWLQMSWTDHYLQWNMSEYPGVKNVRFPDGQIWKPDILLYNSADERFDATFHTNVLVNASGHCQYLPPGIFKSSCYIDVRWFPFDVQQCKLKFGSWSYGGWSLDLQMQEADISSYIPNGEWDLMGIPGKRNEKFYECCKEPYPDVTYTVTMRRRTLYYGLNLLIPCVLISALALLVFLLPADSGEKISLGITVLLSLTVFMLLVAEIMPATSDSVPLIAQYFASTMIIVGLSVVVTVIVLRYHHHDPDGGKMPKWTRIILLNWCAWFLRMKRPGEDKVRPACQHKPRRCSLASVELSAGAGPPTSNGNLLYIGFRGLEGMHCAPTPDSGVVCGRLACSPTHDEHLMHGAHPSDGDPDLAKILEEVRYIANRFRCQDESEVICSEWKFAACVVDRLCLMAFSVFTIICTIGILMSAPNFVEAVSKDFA

pEC50 [1]: 5.03 | Efficacy [2]: 57% | remaining at 0.5 h [3]: 31%
Structure (SMILES): Cc1c(C(=O)N2CCCC2)cc(-c2ccc(Cl)cc2)n1-c1ccc(S(N)(=O)=O)cc1

pEC50 [1]: < 4.52 | Efficacy [2]: 8%
Structure (SMILES): Cc1c(C(=O)N(C)C(C)C)cc(-c2ccc(Cl)cc2)n1-c1ccc(S(N)(=O)=O)cc1

remaining at 0.5 h [3]: 3%
Structure (SMILES): CCOC(=O)c1cc(-c2ccc(Cl)cc2)n(-c2ccc(S(N)(=O)=O)cc2)c1C

pEC50 [1]: < 4.52 | Efficacy [2]: 3%
Structure (SMILES): CCN(C)C(=O)c1cc(-c2ccc(Cl)cc2)n(-c2ccc(S(N)(=O)=O)cc2)c1C

pEC50 [1]: < 4.52 | Efficacy [2]: 7%
Structure (SMILES): Cc1ccc(C(=O)c2cc(-c3ccc(Cl)cc3)n(-c3ccc(S(N)(=O)=O)cc3)c2C)cc1

pEC50 [1]: 5.31 | Efficacy [2]: 9% | remaining at 0.5 h [3]: 38%
Structure (SMILES): Cc1cc(C(=O)c2cc(-c3ccc(Cl)cc3)n(-c3ccc(S(N)(=O)=O)cc3)c2C)ccc1Cl

pEC50 [1]: < 4.52 | Efficacy [2]: 4%
Structure (SMILES): Cc1c(C(=O)N(C)C)cc(-c2ccc(Cl)cc2)n1-c1ccc(S(N)(=O)=O)cc1

pEC50 [1]: 5.31 | Efficacy [2]: 25% | remaining at 0.5 h [3]: 92%
Structure (SMILES): Cc1c(C(=O)C2CC2)cc(-c2ccc(Cl)cc2)n1-c1ccc(S(N)(=O)=O)cc1

pEC50 [1]: < 4.52 | Efficacy [2]: 8%
Structure (SMILES): Cc1c(C(=O)O)cc(-c2ccc(Cl)cc2)n1-c1ccc(S(N)(=O)=O)cc1

pEC50 [1]: 5.44 | Efficacy [2]: 11% | remaining at 0.5 h [3]: 58%
Structure (SMILES): CCCN(CCO)C(=O)c1cc(-c2ccc(Cl)cc2)n(-c2ccc(S(N)(=O)=O)cc2)c1C

remaining at 0.5 h [3]: 96% | Activity [7]: Active | Activity [8]: inactive | Activity [9]: inactive | half-life [10]: 1.7 h | Vd [11]: 4.6 L/kg | clearance [12]: 35 mL/min/kg | Cmax [13]: 41 ng/mL | bioavailability [14]: 83% | half-life [15]: 1.3 h | Vd [16]: 1.7 L/kg | clearance [17]: 18.3 mL/min/kg | Cmax [18]: 87 ng/mL | bioavailability [19]: 55% | half-life [20]: 1 h | Vd [21]: 2.8 L/kg | clearance [22]: 41.7 mL/min/kg | Cmax [23]: 17 ng/mL | bioavailability [24]: 68% | Cp (Rattus norvegicus [28]): 1000 ng/mL | Cp (Rattus norvegicus [29]): 5000 ng/mL | Cp (Rattus norvegicus [30]): 12400 ng/mL
Structure (SMILES): CCC(=O)c1cc(-c2ccc(Cl)cc2)n(-c2ccc(S(N)(=O)=O)cc2)c1C
Activity (Oocyte [4]): inactive | Activity (Oocyte [5]): Dose-dependent effect | Activity (Oocyte [6]): Active | Activity (Mus musculus): Active | Drug uptake (Brain [25]): 2 ng/g | Drug uptake (Brain [26]): 15 ng/g | Drug uptake (Brain [27]): 140 ng/g

remaining at 0.5 h [3]: 64%
Structure (SMILES): CC(=O)c1cc(-c2ccc(Cl)cc2)n(-c2ccc(S(N)(=O)=O)cc2)c1C

pEC50 [1]: < 4.52 | Efficacy [2]: 5%
Structure (SMILES): Cc1c(C(=O)N2CCOCC2)cc(-c2ccc(Cl)cc2)n1-c1ccc(S(N)(=O)=O)cc1

pEC50 [1]: < 4.52 | Efficacy [2]: 11%
Structure (SMILES): Cc1c(C(=O)N2CCCCC2)cc(-c2ccc(Cl)cc2)n1-c1ccc(S(N)(=O)=O)cc1

pEC50 [1]: 5.59 | Efficacy [2]: 20% | remaining at 0.5 h [3]: 2%
Structure (SMILES): CCOC(=O)c1cc(-c2ccc(Br)cc2)n(-c2ccc(S(N)(=O)=O)cc2)c1C

pEC50 [1]: 5.41 | Efficacy [2]: 74% | remaining at 0.5 h [3]: 44%
Structure (SMILES): Cc1c(C(=O)CC(C)C)cc(-c2ccc(Cl)cc2)n1-c1ccc(S(N)(=O)=O)cc1

pEC50 [1]: 4.98 | Efficacy [2]: 26% | remaining at 0.5 h [3]: 45%
Structure (SMILES): COc1ccc(F)cc1C(=O)c1cc(-c2ccc(Cl)cc2)n(-c2ccc(S(N)(=O)=O)cc2)c1C

pEC50 [1]: < 4.52 | Efficacy [2]: 5%
Structure (SMILES): Cc1c(C(=O)c2ccc(Cl)cc2)cc(-c2ccc(Cl)cc2)n1-c1ccc(S(N)(=O)=O)cc1
